According to ChEMBL document CHEMBL1128495, “Synthetic chemical diversity: solid phase synthesis of libraries of C2 symmetric inhibitors of HIV protease containing diamino diol and diamino alcohol cores” (J Med Chem, 1995):

Assays:
[1] = target: Human immunodeficiency virus type 1 protease (Human immunodeficiency virus 1, UniProt Q72874); assay: Inhibition of HIV protease
Summary of the method: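 Fluorometric HIV protease activity assay on unpurified samples. Concentrations were calculated from the weight of unpurified material, with no correction for impurities. Each sample was tested at 3–5 concentrations where feasible, and IC50 was derived from the percent-inhibition data.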

[2] = target: Human immunodeficiency virus type 1 protease (Human immunodeficiency virus 1) (UniProt Q72874); assay: Inhibitory activity against HIV Protease at a dose of 0.5 nM
Summary of the method: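 Fluorometric HIV protease activity assay run on an unpurified sample. Concentration was based on the weight of unpurified material, with no correction for impurities. Percent inhibition was read at a single concentration of 0.5 nM.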

Row | IC50 [1] | inhibition [2] | Structure (SMILES)
1 | < 1 nM | – | CC(C)[C@H](NC(=O)CSc1ncccn1)C(=O)N[C@@H](Cc1ccccc1)C[C@H](O)[C@H](Cc1ccccc1)NC(=O)[C@@H](NC(=O)CSc1ncccn1)C(C)C
2 | < 1 nM | 40% | CC(C)[C@H](NC(=O)Cc1csc(N)n1)C(=O)N[C@@H](Cc1ccccc1)C[C@H](O)[C@H](Cc1ccccc1)NC(=O)[C@@H](NC(=O)Cc1csc(N)n1)C(C)C
3 | 13 nM | – | Cc1nc(C)c(C(=O)N[C@H](C(=O)N[C@@H](Cc2ccccc2)C[C@H](O)[C@H](Cc2ccccc2)NC(=O)[C@@H](NC(=O)c2sc(C)nc2C)C(C)C)C(C)C)s1
4 | < 1 nM | 71% | COc1cc(CC(=O)N[C@H](C(=O)N[C@@H](Cc2ccccc2)C[C@H](O)[C@H](Cc2ccccc2)NC(=O)[C@@H](NC(=O)Cc2cc(OC)c(OC)c(OC)c2)C(C)C)C(C)C)cc(OC)c1OC

More lines, now with the values behind:

Row | Structure (SMILES) | IC50 [1] | inhibition [2]
5 | CC(C)[C@H](NC(=O)C(O)(c1ccccc1)c1ccccc1)C(=O)N[C@@H](Cc1ccccc1)[C@@H](O)[C@H](O)[C@H](Cc1ccccc1)NC(=O)[C@@H](NC(=O)C(O)(c1ccccc1)c1ccccc1)C(C)C | 6400 nM | –
6 | CC(C)[C@H](NC(=O)C(O)(c1ccccc1)c1ccccc1)C(=O)N[C@@H](Cc1ccccc1)C[C@H](O)[C@H](Cc1ccccc1)NC(=O)[C@@H](NC(=O)C(O)(c1ccccc1)c1ccccc1)C(C)C | 160 nM | –
7 | Cc1nc(C)c(C(=O)N[C@H](C(=O)N[C@@H](Cc2ccccc2)[C@@H](O)[C@H](O)[C@H](Cc2ccccc2)NC(=O)[C@@H](NC(=O)c2sc(C)nc2C)C(C)C)C(C)C)s1 | 860 nM | –
8 | CC(C)[C@H](NC(=O)Cc1csc(N)n1)C(=O)N[C@@H](Cc1ccccc1)[C@@H](O)[C@H](O)[C@H](Cc1ccccc1)NC(=O)[C@@H](NC(=O)Cc1csc(N)n1)C(C)C | 12 nM | –
9 | CC(C)[C@H](NC(=O)CC1NC(=O)NC1=O)C(=O)N[C@@H](Cc1ccccc1)C[C@H](O)[C@H](Cc1ccccc1)NC(=O)[C@@H](NC(=O)CC1NC(=O)NC1=O)C(C)C (some centres undefined) | < 1 nM | 43%
10 | CC(C)[C@H](NC(=O)CC1NC(=O)NC1=O)C(=O)N[C@@H](Cc1ccccc1)[C@@H](O)[C@H](O)[C@H](Cc1ccccc1)NC(=O)[C@@H](NC(=O)CC1NC(=O)NC1=O)C(C)C (some centres undefined) | 9.6 nM | 33%
